From ChEMBL document CHEMBL4411297, “Discovery, synthesis and anti-atherosclerotic activities of a novel selective sphingomyelin synthase 2 inhibitor” (Eur J Med Chem, 2019) come the findings set out here.

As a reminder, the AUC(0-inf) is total exposure, with the tail of the curve extrapolated. In general, AUC refers to the area under the concentration-time curve, a measure of exposure. As a reminder, the Cmax is the peak of the concentration-time curve.

Active and inactive are the calls of the source. The calls are words filed in the database; no cut-off is given here.

The nature of data set [1]: AUC (0 to infinity) in C57BL/6J mouse at 100 mg/kg/day, ig by HPLC-MS/MS analysis. The conditions noted are these: in vivo, po. Details: dose 100 mg/kg/day, route intragastric, time infinity. The data set is classed as ADME, organism-based. Put shortly:
(§1)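 Male C57BL/6J mice, six to eight weeks old, about 20 g, fasted 12 h with free water. Given a single intragastric dose of 25, 50 or 100 mg/kg in 10% DMSO/30% PEG-100/0.9% NaCl. Blood taken retro-orbitally at 5 min to 8 h. Plasma protein-precipitated with methanol plus internal standard, then HPLC-MS/MS on a C18 column. Noncompartmental analysis, n = 6.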

Data set [2] relates to Mus musculus. As to the kind of experiment: Anti-atherosclerotic activity in apoE knockout mouse fed with western-type diet assessed as reduction in monocyte count at 12.5 mg/kg/day, ig for 7 weeks by flow cytometric analysis relative to control. Format: functional. Details: scale not given: the % may be the effect or the level left. Summed up:
(§2)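 ApoE KO mice started at 8 weeks old on Western-type diet for 6 weeks. Then dosed by gavage daily with vehicle, 12.5 or 40 mg/kg for 7 weeks with the diet continued, 10 mice per group. Blood single-cell suspensions stained with antibodies in PBS and analysed by flow cytometry. Mean ± SD, n = 5.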
(In general: A flow cytometer gives signals particle by particle.)

Data set [3] has as its system Mus musculus. As to the kind of experiment: Anti-atherosclerotic activity in apoE knockout mouse fed with western-type diet assessed as reduction in macrophage content at 12.5 mg/kg/day, ig for 7 weeks by immunostaining assay relative to control. Format: functional. Details: scale not given: the % may be the effect or the level left. Summed up: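 ApoE KO mice on Western-type diet, dosed by gavage at 12.5 or 40 mg/kg/day for 7 weeks. Aortic root sections 4 µm thick immunostained with MOMA-2: primary antibody 1 h at room temperature, biotinylated secondary, HRP-streptavidin, DAB, hematoxylin counterstain. Stained area quantified and expressed relative to vehicle.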

Data set [4] concerns Mus musculus. As to the kind of experiment: Anti-atherosclerotic activity in apoE knockout mouse fed with western-type diet assessed as reduction in CD11b+/CD11c+ dendritic cells at 12.5 mg/kg/day, ig for 7 weeks by flow cytometric analysis. The data set is classed as functional, organism-based. Summed up: as §2
Data set [5] concerns Mus musculus. As to the kind of experiment: Down regulation of sphingomyelin levels in C57BL/6J mouse plasma at 100 mg/kg/day, ig qd for 7 days measured on day 3 and 7. The data set is classed as functional, organism-based. Put shortly: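 C57BL/6J mice dosed by gavage at 100 mg/kg once daily for 7 days. Plasma SM sampled on days 0, 3 and 7. Plasma ALT and AST measured on day 7 by automated analyzer. Compared with vehicle, n = 10.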

Data set [6] has as its system Mus musculus. As to the kind of experiment: Anti-atherosclerotic activity in apoE knockout mouse fed with western-type diet assessed as reduction in CD4+/CD8+ cell ratio at 12.5 mg/kg/day, ig for 7 weeks by flow cytometric analysis relative to control. The data set is classed as functional. Details: scale not given: the % may be the effect or the level left. Summed up:
as §2

The subject of data set [7] is Mus musculus. As to the kind of experiment: Anti-atherosclerotic activity in apoE knockout mouse fed with western-type diet assessed as reduction in CD4+/CD8+ cell ratio at 40 mg/kg/day, ig for 7 weeks by flow cytometric analysis relative to control. The data set is classed as functional. Details: scale not given: the % may be the effect or the level left. Summed up:
as §2

A short description of data set [8]: AUC (0 to 8 hrs) in C57BL/6J mouse at 100 mg/kg/day, ig by HPLC-MS/MS analysis. Format: ADME, organism-based. Details: dose 100 mg/kg/day, time < 8 hr, route intragastric. As to conditions: in vivo, po. Put shortly:
as §1

The test system of data set [9] is Mus musculus. As to the kind of experiment: Anti-atherosclerotic activity in apoE knockout mouse fed with western-type diet assessed as reduction in monocyte count at 40 mg/kg/day, ig for 7 weeks by flow cytometric analysis relative to control. The data set is classed as functional. Details: scale not given: the % may be the effect or the level left. Summed up:
as §2

Data set [10] can be described thus: Cmax in C57BL/6J mouse at 100 mg/kg/day, ig by HPLC-MS/MS analysis. As to conditions: in vivo, po. Details: dose 100 mg/kg/day, route intragastric. The data set is classed as ADME, organism-based. Summed up: as §1
Data set [11] deals with Mus musculus. As to the kind of experiment: Anti-atherosclerotic activity in apoE knockout mouse fed with western-type diet assessed as reduction in lesions in whole aorta at 40 mg/kg/day, ig for 7 weeks by oil-red O staining-based assay relative to control. Details: scale not given: the % may be the effect or the level left. Format: functional. Put shortly:
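ApoE KO mice fed Western-type diet, then given 12.5 or 40 mg/kg/day by gavage in 30% PEG-400/10% DMSO/0.9% NaCl for 7 weeks. Aortic root: H&E-stained 4 µm sections, mean lesion area from 6 sections per animal. Whole aorta: en face Oil Red O staining, percentage of area stained. Compared with vehicle, n = 10.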

A short description of data set [12]: AUC (0 to infinity) in C57BL/6J mouse at 50 mg/kg/day, ig by HPLC-MS/MS analysis. The data set is classed as ADME, organism-based. Details: dose 50 mg/kg/day, time infinity, route intragastric. As to conditions: in vivo, po. Put shortly:
as §1

The test system of data set [13] is Mus musculus. As to the kind of experiment: Anti-atherosclerotic activity in apoE knockout mouse fed with western-type diet assessed as reduction in plasma SM level at 40 mg/kg/day, ig for 7 weeks relative to control. Format: functional. Details: scale not given: the % may be the effect or the level left. Summed up:
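ApoE KO mice on Western-type diet, dosed by gavage at 12.5 or 40 mg/kg/day for 7 weeks, n = 10. Blood collected at 20 weeks of age. Plasma SM measured by a previously reported method. ALT and AST read on an automated biochemical analyzer.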

Consider `CCc1ccccc1COc1ccccc1C(=O)Nc1cccnc1`, for which the AUC(0-inf) was 14500 ng·h/mL in [1] and 6790 ng·h/mL in data set [12]. Further, the Activity was 51% in [2]; 28% in [3]; 34% in data set [6]; 37% in data set [7]; 50% in [9]; 41% in data set [11]. The Activity in [13] is 41%. For the same compound, the result in data set [4] was inactive. Besides, the outcome in data set [5] was Active. Also, the AUC at 8 h in data set [8] is 13200 ng·h/mL. In data set [10], this compound displayed a Cmax of 14100 ng/mL.
